Source: ChEMBL document CHEMBL4011638, “Semisynthetic Flavone-Derived Antimicrobials with Therapeutic Potential against Methicillin-Resistant Staphylococcus aureus (MRSA)” (J Med Chem, 2017)
Values after ≈ are worked out from the molar mass of the structure shown. Active and inactive are the calls of the source. The calls are words filed in the database; no cut-off is given here.

Key:
Staphylococcus aureus [1] = test: Antibacterial activity against methicillin-sensitive Staphylococcus aureus ATCC 29737 after 24 hrs by broth microdilution method; type: functional; conditions: ATCC 29737, 24 h
Method in brief: (§1)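 Broth microdilution per CLSI in cation-adjusted Mueller−Hinton broth, in tubes. Compounds dissolved in H2O or DMF, then diluted in PBS to 1000 μg/mL stocks. Serial 2-fold dilutions were made, with final DMF 2.5%. Organisms were grown on TSA at 35 °C for 20 h and adjusted to ~5× 10^5 CFU/mL. Tubes were incubated at 35 °C for 24 h. MIC was the lowest concentration with no visible growth versus control. Biological replicates.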

Staphylococcus aureus [2] = test: Bactericidal activity against methicillin-resistant Staphylococcus aureus DM21455 assessed as log reduction in bacterial count at 2 times MIC up to 30 mins by time kill assay; type: functional
Method in brief: (§2)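 Time-kill. Starting inoculum 10^5−10^6 CFU/mL, exposed to 0.5×, 1×, 2× and 4× MIC at 35 °C. Colonies were counted after 24 h at 35 °C and CFU/mL calculated. Biological replicates.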

[3] = Ratio of HC50 for New Zealand white rabbit RBC to MIC for methicillin-sensitive Staphylococcus aureus DM4583R
Method in brief: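 HC50 measured on fresh New Zealand white rabbit RBCs, washed three times in PBS, at 4% v/v final. Cells were incubated with 2-fold serial dilutions (DMF final 0.5%) at 37 °C for 1 h, then centrifuged. Supernatant absorbance was read at 576 nm, with PBS as 0% and 2% Triton X-100 as 100% lysis. HC50 is the concentration lysing 50% of cells, divided by MIC from broth microdilution.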

Staphylococcus aureus [4] = test: Antibacterial activity against methicillin-resistant Staphylococcus aureus ATCC 700699 after 24 hrs by broth microdilution method; type: functional; conditions: ATCC 700699, 24 h; method in brief: as §1
Staphylococcus aureus [5] = test: Bactericidal activity against methicillin-resistant Staphylococcus aureus DM9808R assessed as log reduction in bacterial count at 4 times MIC up to 2 hrs by time kill assay; type: functional; method in brief: as §2
Staphylococcus aureus [6] = test: Antibacterial activity against methicillin-sensitive Staphylococcus aureus ATCC 29213 after 24 hrs by broth microdilution method; type: functional; conditions: ATCC 29213, 24 h; method in brief: as §1
[7] = Cytotoxicity in human Corneal fibroblasts assessed as LDH release at 30 uM after 24 hrs; type: cell-based; conditions: corneal fibroblast
Method in brief: (§3)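 Human corneal fibroblasts are exposed to test samples for 24 h, and cytotoxicity is read as LDH leakage into the medium. Biological replicates.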

Staphylococcus aureus [8] = test: Induction of plasma membrane permeability in methicillin-resistant Staphylococcus aureus DM9808R assessed as increase in fluorescence intensity at 12.5 ug/ml measured every 1 sec for 50 mins by SYTOX green dye based fluorimetric assay; type: functional
Method in brief: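 Exponential-phase MRSA DM9808R grown on TSA, washed twice and resuspended in PBS (10 mM, pH 7) to OD600 0.2. Cells were loaded with 0.3 μM SYTOX Green in the dark until fluorescence stabilized. Test samples were then added (final DMF 0.5%). Fluorescence at ex 504/em 523 nm was recorded every 1 s for 50 min. Biological replicates.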

Staphylococcus aureus [9] = test: Bactericidal activity against methicillin-resistant Staphylococcus aureus DM21455 up to 4 hrs by time kill assay; type: functional; method in brief: as §2
Staphylococcus aureus [10] = test: Antibacterial activity against methicillin-sensitive Staphylococcus aureus DM4400R after 24 hrs by broth microdilution method; type: functional; method in brief: as §1
[11] = Cytotoxicity in human Corneal fibroblasts assessed as LDH release at 10 uM after 24 hrs; type: cell-based; conditions: corneal fibroblast; method in brief: as §3
Staphylococcus aureus [12] = test: Antibacterial activity against methicillin-sensitive Staphylococcus aureus DM4299 after 24 hrs by broth microdilution method; type: functional; conditions: DM4299, 24 h; method in brief: as §1
Staphylococcus aureus [13] = test: Antibacterial activity against methicillin-resistant Staphylococcus aureus DM 21455 after 24 hrs by broth microdilution method; type: functional; conditions: DM 21455, 24 h; method in brief: as §1
[14] = Cytotoxicity against human Corneal fibroblasts assessed cell viability at 100 uM after 24 hrs by Cell Titer-Glo luminescent assay; type: cell-based, Corneal fibroblast; conditions: read-out: Activity
Method in brief: (§4)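 ATP luminescence viability in human corneal fibroblasts, ~10000 cells per well, duplicate wells. After 24 h exposure the plate is equilibrated 0.5 h at 22 °C before Cell Titer-Glo addition and luminescence read. 1% Triton X-100 serves as positive control, medium-treated cells as negative control. Biological replicates.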

Staphylococcus aureus [15] = test: Antibacterial activity against methicillin-resistant Staphylococcus aureus DB68004 after 24 hrs by broth microdilution method; type: functional; conditions: DB68004, 24 h; method in brief: as §1
Staphylococcus aureus [16] = test: Antibacterial activity against methicillin-resistant Staphylococcus aureus ATCC 700699 infected in C57BL6 mouse corneas assessed as log reduction in bacterial burden at 0.5 % dosed at 1 day post infection administered 5 times daily for 3 days; type: functional
Method in brief: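 C57BL6 mice, 6−8 weeks old, 20−30 g, anesthetized with ketamine/xylazine; four per group. Three 1 mm scratches were made on the right cornea and 10 μL of a 6 × 10^8 CFU/mL MRSA ATCC 700699 suspension was applied. From day 1 post infection, agents in PBS (12 mM, pH 7.2) were given topically 5 times daily for 3 days; PBS alone as control. Corneas were homogenized in 0.9% NaCl with 0.25% BSA and plated on TSA for 48 h at 35 °C.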

Staphylococcus aureus [17] = test: Antibacterial activity against methicillin-sensitive Staphylococcus aureus ATCC 6538 after 24 hrs by broth microdilution method; type: functional; conditions: ATCC 6538, 24 h; method in brief: as §1
[18] = Cytotoxicity against human Corneal fibroblasts assessed cell viability at 80 uM after 24 hrs by Cell Titer-Glo luminescent assay; type: cell-based, Corneal fibroblast; conditions: read-out: Activity; method in brief: as §4
Staphylococcus aureus [19] = test: Antibacterial activity against methicillin-sensitive Staphylococcus aureus DM4583R after 24 hrs by broth microdilution method; type: functional; method in brief: as §1
Staphylococcus aureus [20] = test: Bactericidal activity against methicillin-resistant Staphylococcus aureus DM21455 assessed as log reduction in bacterial count at 4 times MIC up to 30 mins by time kill assay; type: functional; method in brief: as §2
Staphylococcus aureus [21] = test: Antibacterial activity against Staphylococcus aureus DM4001R after 24 hrs by broth microdilution method; type: functional; method in brief: as §1
[22] = Cytotoxicity against human Corneal fibroblasts assessed cell viability at 50 uM after 24 hrs by Cell Titer-Glo luminescent assay; type: cell-based, Corneal fibroblast; conditions: read-out: Activity; method in brief: as §4
[23] = Cytotoxicity in human Corneal fibroblasts assessed as LDH release at 80 uM after 24 hrs; type: cell-based; conditions: corneal fibroblast; method in brief: as §3
Staphylococcus aureus [24] = test: Antibacterial activity against methicillin-resistant Staphylococcus aureus DM 9808R after 24 hrs by broth microdilution method; type: functional; method in brief: as §1
Bacillus cereus = test: Antibacterial activity against Bacillus cereus ATCC 11778 after 24 hrs by broth microdilution method; type: functional; conditions: ATCC 11778, 24 h
Method in brief: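 MIC by CLSI broth microdilution in cation-adjusted Mueller–Hinton broth, tubes. Compounds in H2O or DMF, diluted in PBS to 1000 μg/mL stocks, then serial 2-fold dilutions (final DMF 2.5%). Inoculum ~5×10^5 CFU/mL from TSA plates grown 35 °C 20 h. Incubation 35 °C 24 h; MIC = no visible growth vs control. Biological replicates.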

COC(=O)[C@H](CCCNC(=N)N)NC(=O)COc1cc(O)c2c(=O)c(OCC(=O)N[C@@H](CCCNC(=N)N)C(=O)OC)c(-c3ccc(OC)cc3)oc2c1CC=C(C)C
MIC (Staphylococcus aureus [1]): 1.56 mg/L (≈ 1.89 µM)
Activity (Staphylococcus aureus [2]): 3 deltalog10CFU/ml
Ratio [3]: > 511
MIC (Staphylococcus aureus [4]): 3.13 mg/L (≈ 3.79 µM)
Activity (Staphylococcus aureus [5]): 3 deltalog10CFU/ml
MIC (Staphylococcus aureus [6]): 3.13 mg/L (≈ 3.79 µM)
Activity [7]: -2.3%
Activity (Staphylococcus aureus [8]): Active
Activity (Staphylococcus aureus [9]): Dose-dependent effect
MIC (Staphylococcus aureus [10]): 3.13 mg/L (≈ 3.79 µM)
Activity [11]: -1.52%
MIC (Staphylococcus aureus [12]): 3.13 mg/L (≈ 3.79 µM)
MIC (Staphylococcus aureus [13]): 1.9 µM (≈ 1.57 µg/mL)
viability at 24 h, 100 µM [14]: 57.7%
MIC (Staphylococcus aureus [15]): 3.13 mg/L (≈ 3.79 µM)
Activity (Staphylococcus aureus [16]): 2.95 deltalog10CFU/ml
MIC (Staphylococcus aureus [17]): 1.56 mg/L (≈ 1.89 µM)
viability at 24 h, 80 µM [18]: 69.3%
MIC (Staphylococcus aureus [19]): 1.56 mg/L (≈ 1.89 µM)
Activity (Staphylococcus aureus [20]): 3 deltalog10CFU/ml
MIC (Staphylococcus aureus [21]): 1.9 µM (≈ 1.57 µg/mL)
viability at 24 h, 50 µM [22]: 97.7%
Activity [23]: 18.62%
MIC (Staphylococcus aureus [24]): 3.8 µM (≈ 3.13 µg/mL)
MIC (Bacillus cereus): 3.8 µM (≈ 3.13 µg/mL)
